HCV NS3 hel inh – blocks Hepatitis C virus NS3 helicase unwinding. NS3 helicase DNA unwinding, Cy5 molecular beacon fluorescence. inhibition, % at 10.9 µM. 290,000 compounds, 0.56% hits. AID 1800;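 active = inhibition above the mean of all tested compounds plus 3 SD, set per campaign, cut at about 35% in these data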;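 also: 0% = DMSO wells and 100% = thioflavine S control wells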
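Control set: DMSO versus 110 µM thioflavine S; Material: NS3 helicase fragment of HCV; Measured by: Cy5 fluorescence at 0 and 60 min, beacon hairpin quenching; Read-out basis: percent inhibition from t60/t0 fluorescence ratio; Times: reaction time 60 min, 25 °C; Repeats: single replicate; Compound dosing: single dose, 10.9 µM nominal final, DMSO 0.8% final.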
ALR inh – blocks human ALR sulfhydryl oxidase activity. P55789. purified ALR, DTT oxidation, H2O2 HRP-luminol luminescence. inhibition, % (concentration not given with the values). 290,000 compounds, 3.8% hits;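 active = mean replicate inhibition above about 79%, with every replicate also reaching it, limit read from the data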
Target sequence (P55789 whole entry, looked up): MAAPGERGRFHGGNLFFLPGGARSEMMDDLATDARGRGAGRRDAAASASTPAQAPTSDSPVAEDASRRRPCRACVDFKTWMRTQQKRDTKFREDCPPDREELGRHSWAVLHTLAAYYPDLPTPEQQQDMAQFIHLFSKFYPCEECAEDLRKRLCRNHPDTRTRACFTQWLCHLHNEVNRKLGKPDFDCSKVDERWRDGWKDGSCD
EBNA-1 inh – blocks EBNA-1 binding to DNA. EBNA-1 DNA binding, fluorescence polarization. inhibition, % at 14.8 µM. 300,000 compounds, 0.34% hits; in the data active = inhibition above about 28%
ZTA DNA inh – counter-screen for EBNA-1 inhibitors: inhibitors of Epstein-Barr virus ZTA; P03206; ZTA-DNA binding, fluorescence polarization; inhibition, % at 11 µM; 320,000 compounds, 0.15% hits; in the data active = inhibition above about 33%
Target sequence (P03206 whole entry, looked up): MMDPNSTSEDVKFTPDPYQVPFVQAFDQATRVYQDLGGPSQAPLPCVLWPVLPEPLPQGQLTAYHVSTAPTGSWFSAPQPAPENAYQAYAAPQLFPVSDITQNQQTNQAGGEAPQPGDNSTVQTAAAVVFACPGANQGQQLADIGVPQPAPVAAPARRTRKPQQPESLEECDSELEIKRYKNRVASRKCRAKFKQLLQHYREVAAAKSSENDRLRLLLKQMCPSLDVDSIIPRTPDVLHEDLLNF
M18AAP inhibitor – PfM18AAP enzyme inhibition; recombinant PfM18AAP, H-Glu-NHMec fluorogenic cleavage; inhibition, % at 7.35 µM; 290,000 compounds, 1.2% hits; AID 1822;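 active = inhibition above the campaign mean inhibition over all tested compounds plus 3 SD, cut at about 28% in these data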;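 also: 0% = plate median of test compound wells and 100% = 2 mM ZnCl2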
HCV core dimer – blocks dimerization of HCV core protein; TR-FRET GST/Flag-core106 dimerization, 1536-well; inhibition, % at 5 µM; 300,000 compounds, 0.33% hits;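 active = inhibition above the mean of all tested compounds plus 3 SD, set per screening campaign, cut at about 45% in these data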
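System: GST/Flag-tagged HCV core106 proteins. Incubation: compound-protein-antibody incubation 4 h at 22.5 °C. Technique: HTRF with 340 nm excitation, 617/671 nm emission. Medium: KF-containing HEPES buffer, pH 7.45, DTT, CHAPS, BSA. Read-out: inhibition (%) from 671 over 617 nm ratio. Also added: Eu(K)-anti-GST 90 ng/mL plus XL665-anti-Flag 1 µg/mL.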
Numbers without * were called inactive; ? = inconclusive; . = no result given. A selection: hits, their analogues and other compounds. The true share with any hit is near 5.2%.

SMILES	HCV NS3 hel inh	ALR inh	EBNA-1 inh	ZTA DNA inh	M18AAP inhibitor	HCV core dimer
COc1ccc(Cl)cc1NC(=O)c1sc2nc(C)nc(N3CCOCC3)c2c1C	-5.5	2.9	-1.1	-6.3	2.9	1.7
O=S(=O)(c1ccc2c(c1)CCCN2)N1CCCC1	.	.	.	4.2	.	.
Cc1nn(Cc2ccccc2Cl)c(Cl)c1/C=C/C(=O)OCC(=O)NC1CCS(=O)(=O)C1 (stereo not drawn)	2.7	-2.0	-1.9	1.0	2.8	0.4
COc1cc(OC)cc(OC(=O)C2CCN(C(=O)c3ccc(F)cc3)CC2)c1	.	8.8	-8.7	-10.1	.	0.6
O=C(CCN1C(=O)S/C(=C\c2ccccc2)C1=O)Nc1ccc(O)cc1C(=O)O	11.7	47.9	-13.6	6.5	15.1	4.8
O=C(CSc1ncnc2ccccc12)c1ccc2c(c1)OCCO2	-31.8	98.9*	-0.4	6.4	2.3	7.5
Cc1cc(C)nc(NCC(O)CNc2ccccc2Cl)n1 (stereo not drawn)	3.5	92.0*	5.6	-0.3	0.2	-6.5
O=C(Nc1ccc(N2CCOCC2)cc1)c1cnsn1	-3.5	.	.	.	-2.7	.
CCOc1ccc(NC(=O)C(C)Oc2ccc(C#N)cc2)cc1S(=O)(=O)N1CCCC1 (stereo not drawn)	.	-31.8	.	8.7	.	.
Cc1nc(N/N=C/c2cccc(F)c2)cc(N2CCOCC2)n1	-6.5	6.2	0.2	-0.4	2.8	9.7
Cc1ccccc1N(CC(=O)NCC1CCCO1)C(=O)CCC(=O)Nc1nccs1 (stereo not drawn)	-2.1	.	-6.1	0.2	-0.6	-7.9
Cc1ccc(S(=O)(=O)N2CCCOC2CNC(=O)C(=O)NCc2ccco2)cc1 (stereo not drawn)	2.2	-31.7	4.6	-8.7	2.5	0.4
COc1ccc(N2CC(C(=O)N[C@@H](C)C(=O)NCc3ccccc3OC)CC2=O)cc1 (stereo partly drawn)	4.7	-3.5	8.4	1.2	0.7	1.9
Cc1cccc(C(C)C)c1NC(=O)C(C)OC(=O)Cc1n[nH]c(=O)c2ccccc12 (stereo not drawn)	.	-3.5	3.6	2.3	.	-2.8
Cc1cccc(C)c1NC(=O)COC(=O)[C@@H]1CCCN1C(=O)c1cccs1	.	6.0	.	.	.	.
Nc1nc(N2CCN(c3cccc(Cl)c3)CC2)n[nH]1	2.3	99.2*	-9.3	5.5	0.5	-7.3
COc1ccc(N2CCN(CCCNC(=O)C3CCCN(S(=O)(=O)c4c(C)n[nH]c4C)C3)CC2)cc1 (stereo not drawn)	-3.6	60.6	5.0	20.1	8.5	-0.6
O=C(NN(C(=O)c1ccccc1)c1ccccc1)c1ccccc1	-3.4	3.3	7.3	-7.2	-2.3	3.5
CC(C)Cn1c(-c2nn(C)cc2Cl)n[nH]c1=S	8.3	9.8	-4.0	-4.7	11.6	-2.2
Cc1ccc(C(=O)O)cc1NC(=S)NC(=O)c1ccc(-c2ccccc2)cc1	19.1	98.2*	1.3	-22.2	0.3	11.5
COc1ccc(C2N=C(c3ccccc3)NO2)cc1OC (stereo not drawn)	8.7	-16.1	9.8	-6.0	2.5	10.8
CCOC(=O)c1c(-c2ccc(C)o2)csc1NC(=O)COC(=O)c1ccc(NC(N)=O)cc1	-10.6	0.9	-6.7	32.7	-47.9	49.0*
O=S(=O)(NCC(c1ccco1)N1CCN(c2ccccc2F)CC1)c1ccccc1 (stereo not drawn)	-7.2	0.6	-8.8	-12.0	-1.9	-7.4
O=C(c1ccc2c(c1)N(Cc1ccccc1)CCS2)N1CCCCC1	2.6	98.9*	-1.3	1.4	3.1	12.4
Cc1ccc(NC(=O)CSc2nc3ccccc3c(=O)n2CCCN2CCCCC2)cc1C	-82.6	98.2*	-11.7	7.0	-4.7	-6.0
SMILES	HCV NS3 hel inh	ALR inh	EBNA-1 inh	ZTA DNA inh	M18AAP inhibitor	HCV core dimer
COc1ccc(S(=O)(=O)Nc2cc3c4c(c2)CCC(=O)N4CCC3)cc1C	.	.	-1.3	1.4	.	-7.0
COc1cccc(-c2nc(CS(=O)(=O)CC(=O)NCCc3cc(OC)ccc3OC)c(C)o2)c1	-6.8	98.7*	-7.6	-8.9	-3.4	0.7
Cc1cccc(CS(=O)(=O)c2ncc(Cl)c(C(=O)Nc3c(C)cccc3C)n2)c1	17.1	98.1*	-10.5	-9.7	-76.3	-15.7
O=C(CSc1ncn[nH]1)c1ccco1	-0.4	1.6	11.8	13.8	23.4	0.1
Cc1cccc(NC(=O)CSc2ncnc3sc(C)c(C)c23)n1	6.3	-11.2	.	.	-12.3	.
Cc1cccc(NC(=O)c2cccc(N3C(=O)C4C5C=CC(C6CC56)C4C3=O)c2)c1 (stereo not drawn)	-2.4	89.1*	7.2	5.8	-12.4	10.5
CCN(CCCNC(=O)COc1cc(=O)n(C)c2ccccc12)c1ccccc1	-2.0	98.1*	-2.5	9.4	6.2	7.1
Cc1cc(C(=O)N2CCCC(Nc3ccc(F)cc3)C2)c(C)o1 (stereo not drawn)	0.6	?	-2.5	10.2	-10.3	2.1
COc1ccc(-c2ccc(/C=C(\NC(=O)c3ccccc3)C(=O)N3CCOCC3)o2)cc1	8.8	97.8*	-6.2	-24.1	-1.4	2.1
Cc1ccccc1N1CCN(C2CCCN(C(=O)CCn3cnnn3)C2)CC1 (stereo not drawn)	5.4	22.7	7.4	5.6	2.6	-1.1
CCOc1ccc(C(Nc2ccc(C)cc2)P2(=O)OCCC(C)O2)cc1 (stereo not drawn)	6.1	98.5*	1.6	1.6	11.8	1.9
Cc1cccc(-n2c(C)n[nH]c2=S)c1C	0.3	77.1*	-5.9	6.0	14.4	-5.2
CCN1C(=O)C(=O)N(CC(=O)c2cc(C)n(C3CC3)c2C)C1=O	.	89.1*	.	-7.9	.	.
Cc1ccc(SCCC(=O)N(C)CC(=O)Nc2c(C)cccc2C)cc1	-3.5	0.1	5.0	10.1	3.8	1.1
Cc1ccc(CNC(=O)C2CCC(=O)N(CCCN3CCOCC3)C2)cc1 (stereo not drawn)	0.2	-1.7	4.2	2.9	0.5	-13.1
O=C(Cc1noc2ccccc12)NNC(=S)Nc1ccccc1	1.3	.	-13.1	-16.8	30.4*	-3.8
CC1(C)Oc2ccc(C(=O)N/N=C/c3ccc(O)cc3)cc2NC1=O	-5.2	99.3*	5.7	5.7	-6.6	-0.6
O=C(Nc1cccnc1)c1sc(Nc2ccccc2)nc1-c1ccccc1	-3.0	-2.2	88.7*	3.1	3.8	-32.5
O=S(=O)(c1ccc(Cl)s1)N1CCCc2cccc(O)c21	0.9	98.8*	-2.2	1.4	4.1	2.1
Cc1nc(C#N)c(N/N=C/c2c(F)cccc2Cl)o1	-0.7	98.3*	-1.9	-1.6	9.9	-2.1
Cc1ccc2[nH]cc(CCNC(=O)c3cccs3)c2c1	-5.5	97.5*	.	.	4.2	.
CN(C)CCCNS(=O)(=O)c1ccc(N2CCC(c3ccc(Cl)cc3)=N2)cc1	-18.7	90.8*	-14.7	7.9	11.3	-14.6
CCc1cccc(NC(=O)CCc2c(C)nn(-c3ccc(N4CCCCC4)nn3)c2C)c1	-25.9	-2.2	-13.8	-3.6	-6.1	-26.7

Screens as filed in PubChem BioAssay.
